These results are taken from ChEMBL document CHEMBL1159035, “Click synthesis of estradiol-cyclodextrin conjugates as cell compartment selective estrogens” (Bioorg Med Chem, 2010).

In general, EC50 refers to the concentration that produces a half-maximal response.

Structures are written as SMILES.

For data set [1], the target named is T1, Estrogen receptor (Homo sapiens, UniProt P03372).
T1 sequence (P03372 whole entry): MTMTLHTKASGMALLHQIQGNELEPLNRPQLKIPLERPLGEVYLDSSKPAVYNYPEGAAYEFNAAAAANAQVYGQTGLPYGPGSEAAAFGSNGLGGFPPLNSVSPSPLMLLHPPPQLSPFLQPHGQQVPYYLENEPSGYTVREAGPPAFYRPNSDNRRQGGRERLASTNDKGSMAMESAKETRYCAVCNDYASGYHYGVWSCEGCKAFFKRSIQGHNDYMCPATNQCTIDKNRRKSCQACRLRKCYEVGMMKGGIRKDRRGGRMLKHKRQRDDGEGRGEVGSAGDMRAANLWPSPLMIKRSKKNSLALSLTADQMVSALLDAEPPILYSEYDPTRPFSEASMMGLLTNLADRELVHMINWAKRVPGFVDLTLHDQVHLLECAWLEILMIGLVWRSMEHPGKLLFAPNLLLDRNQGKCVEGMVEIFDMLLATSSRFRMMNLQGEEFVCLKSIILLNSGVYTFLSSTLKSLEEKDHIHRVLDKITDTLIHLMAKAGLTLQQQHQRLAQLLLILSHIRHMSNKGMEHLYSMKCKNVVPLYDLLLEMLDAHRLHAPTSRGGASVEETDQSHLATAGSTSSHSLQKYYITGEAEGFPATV
Kind of data set: Antiestrogenic activity at ERalpha in human Ishikawa cells assessed as alkaline phosphatase activity after 4 days by microplate scanning spectrophotometry. In kind it is cell-based.

In data set [2] the target is T1, Estrogen receptor. Kind of data set: Estrogenic activity at ERalpha in human Ishikawa cells assessed as stimulation of alkaline phosphatase activity after 4 days by microplate scanning spectrophotometry. The format is cell-based.
In data set [3] the test system is MCF7. As to the kind of experiment: Drug uptake in human MCF7 cells assessed as drug localization to nucleus at 100 nM after 24 hrs by confocal fluorescent microscopy. The following applies: mcf7, 24 h, 0.1 µM. In kind it is ADME, cell-based. Put shortly:
(§1)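 MCF-7 cells were grown 48 h at 37 °C, 5% CO2 in phenol-free medium with 10% stripped FBS, then exposed to rhodamine conjugates (100 nM) for 24 h. Rinsed twice with PBS, nuclei stained with Hoechst (0.2 µg/mL). Laser-scanning confocal imaging with rhodamine Ex/Em 544/576 nm, nuclear marker 345/420 nm, plus DIC and overlay. Several images of different cells and planes.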

The target in data set [4] is T1, Estrogen receptor. As to the kind of experiment: Activation of ERalpha-mediated ERE activity in human T47D/PKC cells coexpressing PKCalpha after 18 hrs by luciferase reporter gene assay. In kind it is cell-based.
Data set [5] concerns MCF7. Kind of data set: Drug uptake in human MCF7 cells assessed as drug localization to cytoplasm at 100 nM after 24 hrs by confocal fluorescent microscopy. The format is ADME, cell-based. The settings on record: mcf7, 24 h, 0.1 µM. Put shortly: as §1
Data set [6] concerns the target T1, Estrogen receptor. Kind of data set: Activation of ERalpha-mediated ERE activity in human T47D/neo cells after 18 hrs by luciferase reporter gene assay. In kind it is cell-based. (Reporter assays use an easily measured gene product as a stand-in for the process of interest.)

As for `C[C@]12CC[C@@H]3c4ccc(O)cc4CC[C@H]3[C@@H]1CC[C@@]2(O)C#Cc1ccc(CNC[C@H]2O[C@@H]3O[C@H]4[C@H](O)[C@@H](O)[C@@H](O[C@H]5[C@H](O)[C@@H](O)[C@@H](O[C@H]6[C@H](O)[C@@H](O)[C@@H](O[C@H]7[C@H](O)[C@@H](O)[C@@H](O[C@H]8[C@H](O)[C@@H](O)[C@@H](O[C@H]9[C@H](O)[C@@H](O)[C@@H](O[C@H]2[C@H](O)[C@H]3O)O[C@@H]9CO)O[C@@H]8CO)O[C@@H]7CO)O[C@@H]6CO)O[C@@H]5CO)O[C@@H]4CO)cc1`, the IC50 result in data set [1] was “Not Active”. In data set [2] (read-out: EC50), the EC50 was found to be 4000 nM.

For the compound `NC[C@H]1O[C@@H]2O[C@H]3[C@H](O)[C@@H](O)[C@@H](O[C@H]4[C@H](O)[C@@H](O)[C@@H](O[C@H]5[C@H](O)[C@@H](O)[C@@H](O[C@H]6[C@H](O)[C@@H](O)[C@@H](O[C@H]7[C@H](O)[C@@H](O)[C@@H](O[C@H]8[C@H](O)[C@@H](O)[C@@H](O[C@H]1[C@H](O)[C@H]2O)O[C@@H]8CN)O[C@@H]7CN)O[C@@H]6CN)O[C@@H]5CN)O[C@@H]4CN)O[C@@H]3CN`, in data set [1], the IC50 entry is reported as “Not Active”. For the same compound, the EC50 result in data set [2] (ishikawa) was “Not Active”.

As to `Cn1cc([C@]2(O)CC[C@H]3[C@@H]4CCc5cc(O)ccc5[C@H]4CC[C@@]32C)nn1`, the IC50 entry in data set [1] is given as “Not Active”.

`C[C@]12CC[C@@H]3c4ccc(O)cc4CC[C@H]3[C@@H]1CC[C@@]2(O)C#Cc1ccc(N)cc1`: the IC50 entry in data set [1] was “Not Active”. Also, in data set [2] (read-out: EC50), the EC50 was found to be 10 nM.

Consider `[N-]=[N+]=NC[C@H]1O[C@@H]2O[C@H]3[C@H](O)[C@@H](O)[C@@H](O[C@H]4[C@H](O)[C@@H](O)[C@@H](O[C@H]5[C@H](O)[C@@H](O)[C@@H](O[C@H]6[C@H](O)[C@@H](O)[C@@H](O[C@H]7[C@H](O)[C@@H](O)[C@@H](O[C@H]8[C@H](O)[C@@H](O)[C@@H](O[C@H]1[C@H](O)[C@H]2O)O[C@@H]8CN=[N+]=[N-])O[C@@H]7CN=[N+]=[N-])O[C@@H]6CN=[N+]=[N-])O[C@@H]5C/N=[NH+]\[NH-])O[C@@H]4CN=[N+]=[N-])O[C@@H]3CN=[N+]=[N-]`, for which, in data set [1], the IC50 entry is listed as “Not Active”. Further, the half-maximal effective concentration (EC50) entry in data set [2] (ishikawa) was “Not Active”.

Consider `C[C@]12CC[C@@H]3c4ccc(O)cc4CC[C@H]3[C@@H]1CC[C@@]2(O)C#Cc1ccc(CNC[C@H]2O[C@@H]3O[C@H]4[C@H](O)[C@@H](O)[C@@H](O[C@H]5[C@H](O)[C@@H](O)[C@@H](O[C@H]6[C@H](O)[C@@H](O)[C@@H](O[C@H]7[C@H](O)[C@@H](O)[C@@H](O[C@H]8[C@H](O)[C@@H](O)[C@@H](O[C@H]9[C@H](O)[C@@H](O)[C@@H](O[C@H]2[C@H](O)[C@H]3O)O[C@@H]9CNCc2ccc(C#C[C@]3(O)CC[C@H]9[C@@H]%10CCc%11cc(O)ccc%11[C@H]%10CC[C@@]93C)cc2)O[C@@H]8CNCc2ccc(C#C[C@]3(O)CC[C@H]8[C@@H]9CCc%10cc(O)ccc%10[C@H]9CC[C@@]83C)cc2)O[C@@H]7CNCc2ccc(C#C[C@]3(O)CC[C@H]7[C@@H]8CCc9cc(O)ccc9[C@H]8CC[C@@]73C)cc2)O[C@@H]6CNCc2ccc(C#C[C@]3(O)CC[C@H]6[C@@H]7CCc8cc(O)ccc8[C@H]7CC[C@@]63C)cc2)O[C@@H]5CNCc2ccc(C#C[C@]3(O)CC[C@H]5[C@@H]6CCc7cc(O)ccc7[C@H]6CC[C@@]53C)cc2)O[C@@H]4CNCc2ccc(C#C[C@]3(O)CC[C@H]4[C@@H]5CCc6cc(O)ccc6[C@H]5CC[C@@]43C)cc2)cc1`, for which the IC50 result in data set [1] is recorded as “Not Active”. Also, in data set [2] (read-out: EC50), the concentration giving a half-maximal response (EC50) was 300 nM.

For the compound `CC#C[C@]1(O)CC[C@H]2[C@@H]3CCc4cc(O)ccc4[C@H]3CC[C@@]21C` [ESTROGEN], the EC50 in data set [2] (read-out: EC50) is 0.028 nM.

`C[C@]12CC[C@@H]3c4ccc(O)cc4CC[C@H]3[C@@H]1CC[C@@]2(O)C#Cc1ccc(CO)cc1`: in data set [1], the IC50 entry is “Not Active”. Also, the EC50 in data set [2] (read-out: EC50) worked out at 27 nM.

In the case of `C[C@]12CC[C@@H]3c4ccc(O)cc4CC[C@H]3[C@@H]1CC[C@@]2(O)c1cn(C[C@H]2O[C@@H]3O[C@H]4[C@H](O)[C@@H](O)[C@@H](O[C@H]5[C@H](O)[C@@H](O)[C@@H](O[C@H]6[C@H](O)[C@@H](O)[C@@H](O[C@H]7[C@H](O)[C@@H](O)[C@@H](O[C@H]8[C@H](O)[C@@H](O)[C@@H](O[C@H]9[C@H](O)[C@@H](O)[C@@H](O[C@H]2[C@H](O)[C@H]3O)O[C@@H]9CO)O[C@@H]8CO)O[C@@H]7CO)O[C@@H]6CO)O[C@@H]5CO)O[C@@H]4CO)nn1`, the IC50 result in data set [1] is given as “Not Active”. For the same compound, the EC50 in data set [2] (read-out: EC50) is 4000 nM.

As to `C[C@]12CC[C@@H]3c4ccc(O)cc4CC[C@H]3[C@@H]1CC[C@@]2(O)c1cn(CC[C@H]2O[C@@H]3O[C@H]4[C@H](O)[C@@H](O)[C@@H](O[C@H]5[C@H](O)[C@@H](O)[C@@H](O[C@H]6[C@H](O)[C@@H](O)[C@@H](O[C@H]7[C@H](O)[C@@H](O)[C@@H](O[C@H]8[C@H](O)[C@@H](O)[C@@H](O[C@H]9[C@H](O)[C@@H](O)[C@@H](O[C@H]2[C@H](O)[C@H]3O)O[C@@H]9Cn2cc([C@]3(O)CC[C@H]9[C@@H]%10CCc%11cc(O)ccc%11[C@H]%10CC[C@@]93C)nn2)O[C@@H]8Cn2cc([C@]3(O)CC[C@H]8[C@@H]9CCc%10cc(O)ccc%10[C@H]9CC[C@@]83C)nn2)O[C@@H]7Cn2cc([C@]3(O)CC[C@H]7[C@@H]8CCc9cc(O)ccc9[C@H]8CC[C@@]73C)nn2)O[C@@H]6Cn2cc([C@]3(O)CC[C@H]6[C@@H]7CCc8cc(O)ccc8[C@H]7CC[C@@]63C)nn2)O[C@@H]5Cn2cc([C@]3(O)CC[C@H]5[C@@H]6CCc7cc(O)ccc7[C@H]6CC[C@@]53C)nn2)O[C@@H]4Cn2cc([C@]3(O)CC[C@H]4[C@@H]5CCc6cc(O)ccc6[C@H]5CC[C@@]43C)nn2)nn1`, the Drug uptake result is given as “Not Active” in data set [3] and “Active” in data set [5]. For the same compound, the IC50 entry in data set [1] was “Not Active”. In addition, the EC50 is 2 nM in data set [4], over 100 nM in data set [6] and 200 nM in data set [2] (read-out: EC50).
